From ChEMBL document CHEMBL4190282, “The Conjugated Double Bond of Coniferyl Aldehyde Is Essential for Heat Shock Factor 1 Mediated Cytotoprotection” (J Nat Prod, 2017)
Calls of active or inactive are those of the source. The rule behind the calls is not given here.

Experiments:
[1] = biological target: T1, Heat shock factor protein 1 (Homo sapiens) (UniProt Q00613); experiment: Activation of HSF1 in human L132 cells assessed as increase in HSP70 mRNA expression at 3 uM after 12 hrs by RT-PCR analysis; format: cell-based
T1 sequence (whole entry): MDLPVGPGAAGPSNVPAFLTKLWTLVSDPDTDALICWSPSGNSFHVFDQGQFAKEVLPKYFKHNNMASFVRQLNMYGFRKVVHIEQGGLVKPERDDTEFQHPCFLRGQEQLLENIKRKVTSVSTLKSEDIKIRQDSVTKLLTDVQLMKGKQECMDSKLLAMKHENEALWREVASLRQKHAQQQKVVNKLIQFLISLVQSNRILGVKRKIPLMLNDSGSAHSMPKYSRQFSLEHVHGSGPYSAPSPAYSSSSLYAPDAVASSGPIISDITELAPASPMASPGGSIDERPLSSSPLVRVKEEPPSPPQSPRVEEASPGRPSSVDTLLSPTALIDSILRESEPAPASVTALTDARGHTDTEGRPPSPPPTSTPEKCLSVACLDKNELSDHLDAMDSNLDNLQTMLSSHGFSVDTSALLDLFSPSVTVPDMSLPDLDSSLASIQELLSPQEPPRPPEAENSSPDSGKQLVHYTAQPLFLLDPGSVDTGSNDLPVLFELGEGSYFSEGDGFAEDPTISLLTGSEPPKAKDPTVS
In short: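 L132 human lung fibroblasts treated 12 h at 3 μM; hsp27 and hsp70 mRNA measured by RT-PCR under the same conditions as immunoblotting. Celastrol 1 μM positive control.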

[2] = biological target: T1, Heat shock factor protein 1 (Homo sapiens); experiment: Activation of HSF1 in human L132 cells assessed as increase in HSP27 protein levels at 3 uM by immunoblotting analysis; format: cell-based; settings: TDE = time-dependent effect
In short: (§1)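 L132 cells treated at 3 μM for 12 h, or at various doses for 12 h, or at 3 μM over a time course. Lysates resolved by SDS-PAGE, blotted to nitrocellulose, milk-blocked, primary antibodies 18 h at 4 °C, ECL detection. HSP27, HSP70 and Ser326-phospho-HSF1 bands normalized to loading control; ≥3 independent experiments; celastrol 1 μM positive control.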

Mus musculus = experiment: Protection against IR-induced lethargy in ICR mouse at 5 to 10 mg/kg, ip administered once before and three times after 7 Gy irradiation measured daily for 30 days; format: functional, organism-based
In short: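 Female ICR mice (5–6 weeks, 25–30 g) given 7 Gy whole-body IR; dosed ip at 5 or 10 mg/kg once before and three times after IR, DMSO stock diluted in modified PBS. Survival days and radiation sickness signs checked twice daily; 10 mice per group.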

[3] = biological target: T2, Heat shock factor protein 1 (Mus musculus) (UniProt P38532); experiment: Activation of HSF1 in MEF assessed as protection against paclitaxel-induced caspase3 cleavage at 3 uM pretreated for 1 hr followed by paclitaxel addition measured after 24 hrs by immunoblotting analysis; format: cell-based
T2 sequence (whole entry): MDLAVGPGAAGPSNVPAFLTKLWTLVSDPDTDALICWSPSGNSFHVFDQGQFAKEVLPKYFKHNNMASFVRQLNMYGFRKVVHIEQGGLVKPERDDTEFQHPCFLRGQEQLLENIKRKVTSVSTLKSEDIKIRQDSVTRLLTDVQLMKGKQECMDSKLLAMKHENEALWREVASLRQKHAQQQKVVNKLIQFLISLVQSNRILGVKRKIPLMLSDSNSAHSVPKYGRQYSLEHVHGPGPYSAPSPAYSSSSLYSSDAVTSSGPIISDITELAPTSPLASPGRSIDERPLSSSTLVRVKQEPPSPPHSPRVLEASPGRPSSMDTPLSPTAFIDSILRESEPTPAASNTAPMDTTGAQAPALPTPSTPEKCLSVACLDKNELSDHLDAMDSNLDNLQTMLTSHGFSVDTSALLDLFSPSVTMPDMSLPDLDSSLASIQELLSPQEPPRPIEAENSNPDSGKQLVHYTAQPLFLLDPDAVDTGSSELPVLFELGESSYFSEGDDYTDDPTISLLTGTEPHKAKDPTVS
In short: (§2)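 HSF1+/+ or HSF1−/− MEFs in DMEM with heat-inactivated 10% FBS, nonessential amino acids, glutamine, HEPES, 37 °C, 5% CO2. 1 h pretreatment at 3 μM, then 0.5 μM paclitaxel or 20 μM cisplatin for 24 h, or 10 Gy 137Cs γ-rays (3.81 Gy/min) for 48 h. Cleaved PARP and caspase-3 immunoblotted; bands normalized to loading control, fold-change vs negative control, ≥3 independent experiments.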

L132 = experiment: Cytoprotective activity against cisplatin-induced caspase3 cleavage in human L-132 cells at 3 uM pretreated for 1 hr followed by cisplatin addition measured after 24 hrs by immunoblotting analysis; format: functional, cell-based
In short: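 Human embryonic lung L132 cells in RPMI with 10% FBS. 1 h pretreatment at 3 μM, then 0.5 μM paclitaxel or 20 μM cisplatin for 24 h, or 10 Gy 137Cs γ-rays (3.81 Gy/min) for 48 h. Cleaved PARP and caspase-3 immunoblotted (ECL); bands normalized to loading control, fold-change vs negative control, ≥3 independent experiments.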

[4] = biological target: T1, Heat shock factor protein 1 (Homo sapiens); experiment: Activation of HSF1 in human L132 cells assessed as increase in HSP70 protein levels at 3 uM after 6 to 24 hrs by immunoblotting analysis; format: cell-based; in short: as §1
[5] = biological target: T1, Heat shock factor protein 1 (Homo sapiens); experiment: Activation of HSF1 in human L132 cells assessed as increase in HSP70 protein levels at 1 to 3 uM after 12 hrs by immunoblotting analysis; format: cell-based; in short: as §1
[6] = biological target: T2, Heat shock factor protein 1 (Mus musculus); experiment: Activation of HSF1 in MEF assessed as protection against IR-induced PARP cleavage at 3 uM pretreated for 1 hr followed by 10 Gy irradiation measured after 48 hrs by immunoblotting analysis; format: cell-based; in short: as §2
[7] = biological target: T1, Heat shock factor protein 1 (Homo sapiens); experiment: Activation of HSF1 in human L132 cells assessed as increase in HSP27 protein levels after 12 hrs by immunoblotting analysis; format: cell-based; in short: as §1

| Activity [1] | Activity [2] | Activity [3] | Activity [4] | Activity [5] | Activity [6] | Activity [7] | Structure (SMILES) | Activity (Mus musculus) | Activity (L132) |
| --- | --- | --- | --- | --- | --- | --- | --- | --- | --- |
| Active | Tde | Active | Active | Active | Active | – | COc1cc(/C=C/CO)ccc1O [CONIFERYL ALCOHOL] | Active | Active |
| Active | – | Active | Active | Active | Active | Dose-dependent effect | COc1cc(/C=C/C=O)ccc1O [CONIFERYL ALDEHYDE] | Active | Active |
